# Experimental data taken from ChEMBL document CHEMBL1921794, “Synthesis and in vitro evaluation of analogues of avocado-produced toxin (+)-(R)-persin in human breast cancer cells” (Bioorg Med Chem, 2011).
# What was measured:
# [1] = tested on: Hs-578T; experiment: Cytotoxicity against ER, BimEL, BimL and BimS deficient human Hs578T cells expressing p53 mutant assessed as growth inhibition after 24 hrs by MTS assay; assay type: functional, cell-based
# Summary of the method: (§1)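 ATCC breast cancer cells kept in RPMI-1640 with 5% FCS, insulin and glutamine under standard conditions. Cells in 96-well plates were treated in triplicate for 24 h with drug or vehicle. MTS viability was read as absorbance at 490 nm, expressed as a percentage of solvent controls, and IC50 was derived.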
# [2] = tested on: MDA-MB-157; experiment: Cytotoxicity against ER, BimL and BimS deficient human MDA-MB-157 cells expressing p53 mutant, BimEL assessed as growth inhibition after 24 hrs by MTS assay; assay type: functional, cell-based; settings: MDA-MB-157, 24 h; summary of the method: as §1
# [3] = tested on: MDA-MB-231; experiment: Cytotoxicity against ER, BimEL, BimL and BimS deficient human MDA-MB-231 cells expressing p53 mutant assessed as growth inhibition after 24 hrs by MTS assay; assay type: functional, cell-based; settings: MDA-MB-231, 24 h; summary of the method: as §1
# [4] = tested on: MDA-MB-468; experiment: Cytotoxicity against ER deficient human MDA-MB-468 cells expressing p53 mutant, BimEL, BimL and BimS assessed as growth inhibition after 24 hrs by MTS assay; assay type: functional, cell-based; settings: MDA-MB-468, 24 h; summary of the method: as §1
# [5] = tested on: MCF7; experiment: Cytotoxicity against human MCF7 cells expressing ER assessed as growth inhibition after 24 hrs by MTS assay; assay type: functional, cell-based; settings: MCF7, 24 h; summary of the method: as §1
# [6] = tested on: PC-3; experiment: Cytotoxicity against AR and BimS deficient human PC3 cells expressing p53 mutant, BimEL, BimL assessed as growth inhibition after 24 hrs by MTS assay; assay type: functional, cell-based; settings: PC-3, 24 h
# Summary of the method: (§2)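 Cell lines were obtained from ATCC, plated in 96-well plates, and exposed in triplicate to drug or vehicle for 24 h. Viability was measured by MTS absorbance at 490 nm, taken as a percentage of solvent-treated controls, and IC50 was derived.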
# [7] = tested on: SK-BR-3; experiment: Cytotoxicity against ER deficient human SKBR3 cells expressing p53 mutant, BimEL, BimL and BimS assessed as growth inhibition after 24 hrs by MTS assay; assay type: functional, cell-based; settings: SK-BR-3, 24 h; summary of the method: as §1
# [8] = tested on: LNCaP; experiment: Cytotoxicity against human LNCAP cells expressing AR, wild type p53, BimEL, BimL and BimS assessed as growth inhibition after 24 hrs by MTS assay; assay type: functional, cell-based; summary of the method: as §2
# [9] = tested on: MCF7; experiment: Cytotoxicity against human MCF7 cells expressing ER, wild type p53, BimEL, BimL and BimS assessed as growth inhibition after 24 hrs by MTS assay; assay type: functional, cell-based; settings: MCF7, 24 h; summary of the method: as §1
# [10] = tested on: MCF-10A; experiment: Cytotoxicity against ER, BimL and BimS deficient human MCF10A cells expressing wild type p53, BimEL assessed as growth inhibition after 24 hrs by MTS assay; assay type: cell-based; summary of the method: as §2
# [11] = tested on: IGROV-1; experiment: Cytotoxicity against human IGROV1 cells expressing p53 mutant, BimEL, BimL and BimS assessed as growth inhibition after 24 hrs by MTS assay; assay type: functional, cell-based; settings: IGROV-1, 24 h; summary of the method: as §2
# [12] = tested on: OVCAR-3; experiment: Cytotoxicity against BimEL, BimL and BimS deficient human OVCAR3 cells expressing p53 mutant assessed as growth inhibition after 24 hrs by MTS assay; assay type: functional, cell-based; settings: OVCAR-3, 24 h; summary of the method: as §2
# [13] = tested on: T47D; experiment: Cytotoxicity against BimL, BimS deficient human T47D cells expressing ER, p53 mutant, BimEL assessed as growth inhibition after 24 hrs by MTS assay; assay type: functional, cell-based; summary of the method: as §1
structure (smiles),measurement,setting,value
CCCCCCCCCCCCCCCCCC(=O)C[C@@H](O)COC(C)=O,IC50,[1],> 39 µM
same,IC50,[2],> 39 µM
same,IC50,[3],> 39 µM
same,IC50,[4],> 39 µM
same,IC50,[5],17.1 µM
same,IC50,[6],> 39 µM
same,IC50,[7],> 39 µM
same,IC50,[8],> 39 µM
same,IC50,[9],18.2 µM
same,IC50,[10],> 39 µM
same,IC50,[11],> 39 µM
same,IC50,[12],> 39 µM
same,IC50,[13],20.7 µM
CCCCCCC(=O)C[C@@H](O)COC(C)=O,IC50,[5],> 65 µM
CCCCC/C=C\C/C=C\CCCCCCCC(=O)C[C@@H](O)COC(=O)c1ccccc1,IC50,[5],27 µM
CCCCC/C=C\C/C=C\CCCCCCCC(=O)C[C@H](COC(=O)c1ccccc1)OC(=O)c1ccccc1,IC50,[5],> 27 µM
CCCCC/C=C\C/C=C\CCCCCCCC(=O)C[C@@H](O)COC(=O)c1ccc(Br)cc1,IC50,[5],23.8 µM
CCCCC/C=C\C/C=C\CCCCCCCC(=O)C[C@H](COC(=O)c1ccc(Br)cc1)OC(=O)c1ccc(Br)cc1,IC50,[5],> 21 µM
CCCCC/C=C\C/C=C\CCCCCCCC(=O)/C=C/COC(=O)c1ccc([N+](=O)[O-])cc1,IC50,[5],> 32 µM
CCCCC/C=C\C/C=C\CCCCCCCC(=O)C[C@H](COC(=O)c1ccc([N+](=O)[O-])cc1)OC(=O)c1ccc([N+](=O)[O-])cc1,IC50,[5],> 24 µM
CCCCC/C=C\C/C=C\CCCCCCCC(=O)C[C@@H](O)COC(=O)c1ccncc1,IC50,[5],20.1 µM
CCCCCCCCCCCCCCCCCC(=O)C(C)(C)[C@@H](O)COC(C)=O,IC50,[5],29 µM
CCCCC/C=C\C/C=C\CCCCCCCC(=O)C[C@@H](O)COC(C)=O,IC50,[1],32.1 µM
same,IC50,[2],12.8 µM
same,IC50,[3],> 39 µM
same,IC50,[4],25 µM
same,IC50,[5],15.1 µM
same,IC50,[6],30 µM
same,IC50,[7],19.7 µM
same,IC50,[8],22 µM
same,IC50,[9],15.1 µM
same,IC50,[10],> 39 µM
same,IC50,[11],15.6 µM
same,IC50,[12],27.9 µM
same,IC50,[13],30.3 µM
